Assay results from ChEMBL document CHEMBL1147735, “Library design, synthesis, and screening: pyridine dicarbonitriles as potential prion disease therapeutics” (J Med Chem, 2006).

Tests used:
[1] = target: Major prion protein (Homo sapiens) (UniProt P04156); assay: Binding affinity to human PrPC at 40 uM
Procedure, shortened: (§1)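 SPR at 25 °C, 30 µL/min. Each PrPC form was amine-coupled at 2 µg/mL onto a CM5 dextran chip via NHS/EDC, with ethanolamine block; flow cell 1 served as control. Ligand at 40 µM, 1 min association, 3 min dissociation, with DMSO calibration. Binding expressed as %RU_max, normalised for immobilised RU and molecular weights.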

[2] = target: Major prion protein (Homo sapiens) (UniProt P04156); assay: Binding affinity to truncated human PrPC at 40 uM; procedure, shortened: as §1
[3] = target: Major prion protein (Mus musculus) (UniProt P04925); assay: Binding affinity to mouse PrPC at 40 uM; procedure, shortened: as §1
Major prion protein (Mus musculus), sequence (P04925 whole entry): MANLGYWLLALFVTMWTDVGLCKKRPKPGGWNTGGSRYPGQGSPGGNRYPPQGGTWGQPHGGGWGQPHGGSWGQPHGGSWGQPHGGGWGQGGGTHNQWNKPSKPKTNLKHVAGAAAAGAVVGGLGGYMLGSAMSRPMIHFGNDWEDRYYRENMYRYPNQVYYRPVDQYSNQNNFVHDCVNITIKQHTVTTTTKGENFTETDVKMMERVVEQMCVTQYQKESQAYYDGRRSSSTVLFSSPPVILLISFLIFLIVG

SMILES	RUmax [1]	RUmax [2]	RUmax [3]
N#Cc1c(N)nc(Sc2ccccc2F)c(C#N)c1-c1cccc(O)c1	17.2%	9.2%	18.8%
CC(=O)c1ccc(-c2c(C#N)c(N)nc(Sc3ccc(O)cc3)c2C#N)cc1	0%	0%	0%
CS(=O)(=O)c1ccc(-c2c(C#N)c(N)nc(Sc3ccc(O)cc3)c2C#N)cc1	0%	0%	0%
COC(=O)c1ccc(Sc2nc(N)c(C#N)c(-c3ccccc3)c2C#N)cc1	0%	0%	0%
N#Cc1c(N)nc(Sc2cccc(Cl)c2)c(C#N)c1-c1ccc(Cl)cc1	119%	56.5%	52.3%
N#Cc1c(N)nc(Sc2ccc(O)cc2)c(C#N)c1-c1cccc(O)c1	34%	23.1%	43.1%
COc1cccc(-c2c(C#N)c(N)nc(Sc3cccc(Cl)c3)c2C#N)c1	8.6%	6.7%	0%
COc1cccc(-c2c(C#N)c(N)nc(Sc3ccccc3)c2C#N)c1	0%	0%	0%
CC(=O)Nc1ccc(Sc2nc(N)c(C#N)c(-c3c(F)cccc3F)c2C#N)cc1	37.3%	20%	40.1%
CC(=O)Nc1ccc(Sc2nc(N)c(C#N)c(-c3cc(F)cc(F)c3)c2C#N)cc1	0%	0%	0%
N#Cc1c(N)nc(Sc2cccc(O)c2)c(C#N)c1-c1ccccc1	70.3%	37.6%	60.6%
COC(=O)c1ccc(-c2c(C#N)c(N)nc(Sc3ccc(O)cc3)c2C#N)cc1	0%	0%	0%
COC(=O)c1cccc(Sc2nc(N)c(C#N)c(-c3ccccc3)c2C#N)c1	125%	26.8%	33.2%
COC(=O)c1ccc(-c2c(C#N)c(N)nc(Sc3ccc(C(=O)O)cc3)c2C#N)cc1	5.9%	0%	8.5%
COc1ccc(-c2c(C#N)c(N)nc(Sc3ccccc3)c2C#N)cc1	0%	0%	0%
COC(=O)c1ccc(-c2c(C#N)c(N)nc(Sc3cccc(Cl)c3)c2C#N)cc1	0%	0%	0%
COC(=O)c1ccc(Sc2nc(N)c(C#N)c(-c3ccc(C(=O)OC)cc3)c2C#N)cc1	0%	0%	0%
N#Cc1c(N)nc(Sc2ccccc2)c(C#N)c1-c1ccccc1	0%	0%	0%
COc1ccc(-c2c(C#N)c(N)nc(Sc3cccc(Cl)c3)c2C#N)cc1	0%	0%	0%
COC(=O)c1ccc(-c2c(C#N)c(N)nc(Sc3cccc(C(=O)OC)c3)c2C#N)cc1	0%	0%	0%
N#Cc1c(N)nc(Sc2cccc(Cl)c2)c(C#N)c1-c1ccccc1	0%	0%	0%
N#Cc1c(N)nc(Sc2ccc(Cl)cc2)c(C#N)c1-c1ccccc1	0%	11.4%	0%
N#Cc1c(N)nc(Sc2ccc(O)cc2)c(C#N)c1-c1ccc(O)c(F)c1	44.2%	28%	53.8%
COC(=O)c1ccc(-c2c(C#N)c(N)nc(Sc3ccc(NC(C)=O)cc3)c2C#N)cc1	9.4%	6.4%	13.3%
N#Cc1c(N)nc(Sc2ccc(O)cc2)c(C#N)c1-c1ccc(O)c(Cl)c1	53.4%	33.4%	64.6%
COC(=O)c1ccc(Sc2nc(N)c(C#N)c(-c3ccc(O)cc3)c2C#N)cc1	0%	0%	0%
